Data as given in paper PMC11341722 (Nature Communications, 2024).
Read-outs that look alike come from different tables or passages of the source. One block for each molecule: values may come before it.

Assays:
B^0AT1 (SLC6A19) [1] = molecular target: T1, B^0AT1 (SLC6A19) (Homo sapiens, UniProt Q695T7); assay: FLIPR membrane potential transport assay in CHO-BC cells; assay type: cell-based; conditions: read-out: inhibition at 30 µM
T1 sequence (Q695T7 1-634): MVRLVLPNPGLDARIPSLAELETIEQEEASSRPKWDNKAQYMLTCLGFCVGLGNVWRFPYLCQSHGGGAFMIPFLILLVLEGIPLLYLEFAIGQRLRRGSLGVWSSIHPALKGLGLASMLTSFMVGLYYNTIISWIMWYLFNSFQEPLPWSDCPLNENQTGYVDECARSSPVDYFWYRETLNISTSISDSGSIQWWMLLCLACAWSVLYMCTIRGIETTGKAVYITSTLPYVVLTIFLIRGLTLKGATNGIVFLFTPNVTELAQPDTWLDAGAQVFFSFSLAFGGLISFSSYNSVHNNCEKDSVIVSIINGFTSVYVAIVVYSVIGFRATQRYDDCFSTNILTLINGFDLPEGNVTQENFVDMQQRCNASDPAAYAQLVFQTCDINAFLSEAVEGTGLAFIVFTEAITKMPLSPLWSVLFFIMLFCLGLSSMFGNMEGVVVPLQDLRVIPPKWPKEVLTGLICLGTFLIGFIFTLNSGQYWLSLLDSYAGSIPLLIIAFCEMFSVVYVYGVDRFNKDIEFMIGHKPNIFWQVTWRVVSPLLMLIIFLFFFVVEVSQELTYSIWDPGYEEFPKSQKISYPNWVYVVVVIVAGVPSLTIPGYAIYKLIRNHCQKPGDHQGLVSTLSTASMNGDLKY
T1 sequence (Q9HBJ8 15-222 partner): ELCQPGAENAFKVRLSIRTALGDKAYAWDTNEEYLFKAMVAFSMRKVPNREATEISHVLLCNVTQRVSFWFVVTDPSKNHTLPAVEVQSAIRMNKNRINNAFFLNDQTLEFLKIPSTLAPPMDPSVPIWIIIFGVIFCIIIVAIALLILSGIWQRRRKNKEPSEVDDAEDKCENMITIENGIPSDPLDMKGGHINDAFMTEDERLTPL
In short: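 CHO cells (Flp-In) stably expressing B0AT1 with collectrin, passages <10, seeded at 60,000 cells/well overnight. Washed three times in HBSS + 5 mM glucose, pH 7.5. Preincubated 30 min at room temperature with test compound plus membrane-potential dye. Read fluorescence (ex 530/em 565 nm) every 10 s before and after adding L-leucine to 1.5 mM final, at room temperature.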

B^0AT1 = conditions: substrate; cited from earlier work
B^0AT1 (SLC6A19) [2] = molecular target: T1, B^0AT1 (SLC6A19); conditions: read-out: IC50 range of initially identified inhibitors; cited from earlier work
B^0AT1 (SLC6A19) [3] = molecular target: T1, B^0AT1 (SLC6A19); assay: Optimized radioactive L-[14C]leucine uptake; assay type: cell-based

inhibition at 30 µM (B^0AT1 (SLC6A19) [1]): 8%
SMILES: Cc1cc(Cl)cc(C)c1OCC(=O)NC(C)C [JX8, 2-(4-chloro-2,6-dimethylphenoxy)-N-isopropylacetamide]

SMILES: N[C@@H](Cc1c[nH]c2ccccc12)C(=O)O [L-tryptophan]
Vmax relative to that of L-methionine (B^0AT1): 10%

SMILES: CS(=O)(=O)Nc1ccc([N+](=O)[O-])cc1Oc1ccccc1 [Nimesulide, nimesulide]
IC50 (B^0AT1 (SLC6A19) [2]): 10 to 100 µM

SMILES: CN1[C@@H]2CC[C@H]1C[C@@H](OC(c1ccccc1)c1ccccc1)C2 [benztropine]
IC50 (B^0AT1 (SLC6A19) [2]): 10 to 100 µM

IC50 (B^0AT1 (SLC6A19) [3]): 0.8 ± 0.1 µM
SMILES: CCNC(=O)/C=C/c1cccc(Br)c1 [Cinromide, cinromide]
